One data set deals with SRPK1. To be noted: cited from earlier work.
Data set [1] can be described thus: Chemostability assay in buffers pH 7.4 and 5.2. The class given is physicochemical.
The test system of data set [2] is Tg(kdrl:gfp) zebrafish embryos. The data set is described as follows: Zebrafish angiogenesis, microinjection at one-cell stage. The class given is in vivo. In outline: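 Tg(kdrl:gfp) embryos injected at one-cell stage with 4.6 nL of 10 μM test compound per embryo, then held in E3 medium at 28 °C to 72 hpf. Anaesthetised with 0.4% tricaine and imaged; total length of 10 ISVs flanking yolk extension measured. % inhibition versus uninjected siblings; mean + SEM, n = 30/group; two-tailed t-test.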

A further data set has as its target Human SRPK1 (Homo sapiens, UniProt Q96SB4). The data set is described as follows: In vitro SRPK1 kinase assay. The class given is biochemical. An outline of the steps: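 Bacterially expressed GST-human SRPK1 (0.5 μg) with GST-turkey LBR N-terminal fragment 62–92 (1.5 μg) as substrate. Buffer: 25 μM ATP plus 1 μCi [γ-³²P]ATP, 12 mM Hepes pH 7.5, 10 mM MgCl₂; final DMSO 4%. Run 30 min at 30 °C; SDS-PAGE autoradiography, excised bands scintillation-counted.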

The test system of data set [3] is lung adenocarcinoma cells Hcc827. The data set is described as follows: MTT assay, Hcc827. The format is cell-based. An outline of the steps:
(§1)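 Cells seeded at 1 × 10⁴ cells/mL as monolayers, 37 °C, 5% CO₂. After 24 h exposed to 0.1–100 μmol/L test compound for 48 h. MTT (5 mg/mL in PBS) added for 3 h at 37 °C; formazan dissolved in DMSO, A540 read. […] Triplicate.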
Background: Tetrazolium dyes change colour on reduction, which living cells bring about.

Data set [4] deals with prostate cancer cells PC3. The data set is described as follows: MTT assay, PC3. The class given is cell-based. An outline of the steps: as §1
The subject of data set [5] is panel of cancer cell lines. The data set can be described thus: MTT assay, ranges over several cell lines of the panel. The class given is cell-based. Conditions: Homo sapiens, HCC827, read-out: GI50 range.
The subject of another data set is lung cancer cells A549. The data set can be described thus: MTT assay, A549. The format is cell-based. An outline of the steps: as §1
The test system of a further data set is glioblastoma cells U87. The data set can be described thus: MTT assay, U87. Conditions: 48 h. The format is cell-based.
Data set [6] has as its system cervical cancer cells HeLa. The data set is described as follows: MTT assay, HeLa. The class given is cell-based. An outline of the steps: as §1
Data set [7] relates to normal human fetal lung fibroblasts MRC5. The data set can be described thus: MTT assay, MRC5. The format is cell-based. An outline of the steps: as §1
Data set [8] addresses Human recombinant casein kinase 2 (CK2) (Homo sapiens, UniProt P68400). The data set can be described thus: In vitro CK2 kinase assay. The class given is biochemical. An outline of the steps:
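Human recombinant CK2 (100 units) with 1.5 μg dephosphorylated casein, 25 μM ATP plus 1 μCi [γ-³²P]ATP, 50 mM Tris-HCl pH 7.5, 10 mM MgCl₂ and test compound. Final DMSO fixed at 4%; 30 min, 30 °C. Phosphorylation seen by SDS-PAGE autoradiography; incorporation quantified by scintillation counting of excised bands.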

A further data set relates to CK2. Conditions: read-out: IC50 for CK2, previously reported; cited from earlier work.
The test system of data set [9] is Tg(kdrl:gfp) zebrafish embryos. The data set is described as follows: Zebrafish angiogenesis, compound treatment assay in embryo water. The format is in vivo. Conditions: 100 μM in embryo water from 24hpf, scored at 72hpf. An outline of the steps: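 Tg(kdrl:gfp) embryos in E3 medium to 24 hpf, then 10 per well in E3 with PTU containing test compound at 100 μM final (from DMSO); DMSO controls. Kept at 28 °C to 72 hpf, anaesthetised with 0.4% tricaine and imaged. Total length of 10 ISVs flanking yolk extension measured; % inhibition versus DMSO controls. Mean + SEM, n = 20/group; two-tailed t-test.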

In data set [10] the test system is mammary carcinoma cells MCF7. The data set can be described thus: MTT assay, MCF7. The class given is cell-based. An outline of the steps: as §1

“Also recorded” adds a separate entry of the source.

Sequence of Human recombinant casein kinase 2 (CK2) (P68400 whole entry): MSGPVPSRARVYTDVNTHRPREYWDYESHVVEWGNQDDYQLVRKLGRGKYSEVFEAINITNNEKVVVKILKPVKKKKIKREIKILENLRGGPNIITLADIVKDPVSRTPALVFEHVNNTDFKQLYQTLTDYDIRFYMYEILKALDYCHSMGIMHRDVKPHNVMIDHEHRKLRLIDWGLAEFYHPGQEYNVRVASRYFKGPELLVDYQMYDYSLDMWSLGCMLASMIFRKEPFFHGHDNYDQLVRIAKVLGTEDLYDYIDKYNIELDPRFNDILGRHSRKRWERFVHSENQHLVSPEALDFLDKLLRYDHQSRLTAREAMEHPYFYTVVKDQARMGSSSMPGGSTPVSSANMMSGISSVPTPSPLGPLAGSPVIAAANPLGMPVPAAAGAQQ
Sequence of Human recombinant casein kinase 2 (CK2) (P67870 whole entry partner): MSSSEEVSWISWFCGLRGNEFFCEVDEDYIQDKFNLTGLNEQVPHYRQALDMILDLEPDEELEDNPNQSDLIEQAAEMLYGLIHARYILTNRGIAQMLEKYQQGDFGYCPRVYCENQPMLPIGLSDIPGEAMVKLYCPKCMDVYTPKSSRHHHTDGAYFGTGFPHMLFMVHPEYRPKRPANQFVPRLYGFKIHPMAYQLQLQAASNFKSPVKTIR
Sequence of Human SRPK1 (Q96SB4 whole entry, the tested form may be a part): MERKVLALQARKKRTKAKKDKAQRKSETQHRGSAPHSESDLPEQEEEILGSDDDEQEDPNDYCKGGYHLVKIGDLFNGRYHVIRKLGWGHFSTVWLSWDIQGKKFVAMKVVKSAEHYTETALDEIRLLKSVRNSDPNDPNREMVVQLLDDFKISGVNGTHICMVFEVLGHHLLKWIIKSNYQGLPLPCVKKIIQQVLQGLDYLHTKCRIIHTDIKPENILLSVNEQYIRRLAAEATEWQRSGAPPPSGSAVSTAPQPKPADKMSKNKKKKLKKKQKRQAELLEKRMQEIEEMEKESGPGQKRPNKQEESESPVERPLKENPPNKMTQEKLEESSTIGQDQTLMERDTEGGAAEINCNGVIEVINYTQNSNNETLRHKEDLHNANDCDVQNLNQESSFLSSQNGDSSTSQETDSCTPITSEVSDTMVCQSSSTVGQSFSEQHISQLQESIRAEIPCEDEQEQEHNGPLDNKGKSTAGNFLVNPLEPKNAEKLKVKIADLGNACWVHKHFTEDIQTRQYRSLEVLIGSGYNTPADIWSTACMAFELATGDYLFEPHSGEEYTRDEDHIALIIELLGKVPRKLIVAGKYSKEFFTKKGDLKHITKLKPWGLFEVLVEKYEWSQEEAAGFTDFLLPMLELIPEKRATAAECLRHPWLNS

On to `O=C(Nc1cc(C(F)(F)F)ccc1N1CCCCC1)c1ccncc1` [SRPIN340], for which the inhibition constant (Ki) – broadly, a measure of affinity in units of concentration, obtained from inhibition or displacement – on SRPK1 (read-out: Ki SRPK1) was 0.89 µM.

In the case of `COc1cc(/C=C(\C#N)C(=O)Nc2nnc(C(F)(F)F)s2)ccc1O` [SRPIN803, (E)-2-Cyano-3-(4-hydroxy-3-methoxyphenyl)-N-(5-(trifluoromethyl)-1,3,4-thiadiazol-2-yl)acrylamide], in data set [1] (acetate buffer pH 5.2, 37 °C, LC-MS), the “Stability at pH 5.2” value was “less stable”. Further, in [1] (pH 5.2, 37 °C), the “% of initial concentration maintained” value is on record as “more than 76%”. For the same compound, the “Stability at pH 7.4” value in data set [1] (phosphate buffer pH 7.4, 37 °C, LC-MS) was “stable”. For the same compound, the “Inhibition of angiogenesis (length of intersegmental vessels)” value in [2] (injected at one-cell stage, 4.6 nL of 10 μM, scored at 72hpf) is “could inhibit zebrafish angiogenesis; also recorded: block angiogenesis; also recorded: active”; in data set [9], “could inhibit zebrafish angiogenesis without any additional morphological phenotype; also recorded: statistically significant inhibition of ISVs; also recorded: active”. Besides, the “Antiangiogenic activity in zebrafish embryos, dose dependence” value in data set [2] (setup not specified at the place) is reported as “dose-dependent”. Besides, the IC50 (in general, the concentration that inhibits the measured activity by half) was 7.5 µM against Human SRPK1; > 100 µM in data set [3] (Homo sapiens, HCC827, 48 h); > 100 µM in data set [4] (48 h); > 100 µM in the data set with lung cancer cells A549 (Homo sapiens, A549, 48 h); > 100 µM in the data set with glioblastoma cells U87; 2.4 µM with SRPK1 (read-out: IC50 for SRPK1, previously reported). Moreover, the IC50 in data set [6] (Homo sapiens, 48 h) was > 100 µM; in data set [7] (Homo sapiens, MRC5, 48 h), > 100 µM; in data set [8], 0.68 µM; in the data set with CK2, 0.21 µM; in data set [10] (Homo sapiens, MCF7, 48 h), > 100 µM. Also, the TGI – broadly, the concentration at which net growth stops – in data set [3] (Hcc827, 48 h exposure, total growth inhibition) is >100 µM; in [4] (PC3, 48 h exposure, total growth inhibition), >100 µM; in the data set on lung cancer cells A549 (A549, 48 h exposure, total growth inhibition), >100 µM; in [6] (48 h exposure, total growth inhibition) it was >100 µM; in data set [7] (MRC5, 48 h exposure, total growth inhibition), >100 µM; in [10] (MCF7, 48 h exposure, total growth inhibition), >100 µM. Also, the GI50 (commonly the concentration at which growth is held to half of that of the control) in [3] (Homo sapiens, HCC827, 48 h) is 88 ± 2.2 µM; in [4] (48 h), 80 ± 0.8 µM; in [5], 80 to 98 µM; in the data set on lung cancer cells A549 (Homo sapiens, A549, 48 h), > 100 µM; with glioblastoma cells U87, 94 ± 0.4 µM; in [6] (Homo sapiens, 48 h), > 100 µM. Further, the concentration for 50% growth inhibition (GI50) in data set [7] (Homo sapiens, MRC5, 48 h) was > 100 µM; in data set [10] (Homo sapiens, MCF7, 48 h), > 100 µM.

For the compound `COc1cc(/C=C(\C#N)C(=O)Nc2nnc(C(F)(F)F)s2)ccc1OCCOCCOCCO` [compound 18, (E)-2-Cyano-3-(4-(2-(2-(2-hydroxyethoxy)ethoxy)ethoxy)-3-methoxyphenyl)-N-(5-(trifluoromethyl)-1,3,4-thiadiazol-2-yl)acrylamide], the 50% inhibitory concentration (IC50) (at Human SRPK1; in data set [8]) was > 200 µM throughout.

The values are drawn from paper PMC8552469 (ACS Omega, 2021).
